This note sets out measurements from ChEMBL document CHEMBL2177003, “Development of target protein-selective degradation inducer for protein knockdown” (Bioorg Med Chem, 2011).

The source made the active and inactive calls. No cut-off for these calls is given here.

Experiment [1] deals with HT-1080. Nature of the experiment: Induction of apoptosis in human HT1080 cells at 1 to 30 uM after 24 hrs by lactate dehydrogenase assay. The class given is functional, cell-based. The method, boiled down: (§1)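 HT1080 cells seeded at 2 × 10⁴/well, grown 24 h at 37 °C, then exposed to compounds for 24 h with or without 30 μg/mL etoposide. LDH release measured with a non-radioactive cytotoxicity kit; lysis-buffer wells served as high control. Substrate 30 min at room temperature, stopped, A490 read. Means of triplicates.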

The test system of experiment [2] is HT-1080. In words: Induction of apoptosis in human HT1080 cells assessed as activation of caspase 3/7 at 30 uM after 24 hrs by fluorescence assay in presence of etoposide. It counts as functional, cell-based. The essentials:
(§2)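 HT1080 cells seeded at 2 × 10⁴/well, grown 24 h, then compounds added for 24 h with or without 30 μg/mL etoposide. Caspase-3/7 homogeneous reagent added, 10 h at room temperature. Fluorescence read at ex 485/em 535 nm and expressed as fold change in caspase activity. Means of triplicates; ANOVA with Bonferroni-type multiple t test.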

For experiment [3], the system named is HT-1080. Nature of the experiment: Induction of apoptosis in human HT1080 cells assessed as activation of caspase 3/7 at 30 uM after 24 hrs by fluorescence assay. It counts as functional, cell-based. The essentials: as §2
The subject of experiment [4] is HT-1080. In words: Induction of apoptosis in human HT1080 cells after 24 hrs by lactate dehydrogenase assay in presence of etoposide. It counts as functional, cell-based. The method, boiled down: as §1
Experiment [5] has as its target T1, Complex of retinoic acid binding (CRABPII) and inhibitor of apoptosis (cIAP1) proteins (Homo sapiens) (UniProt P29373+Q13490). Nature of the experiment: Binding affinity to Flag-tagged cIAP1/CRABP2 expressed in human HT1080 cells assessed as induction in CRABP-2 degradation after 12 hrs by Western blot analysis. It counts as cell-based. As to conditions: HT-1080. The method, boiled down: (§3)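 FLAG-tagged IAP-expressing HT1080 cells (1 × 10⁶), RPMI 1640 with 10% heat-inactivated FBS at 37 °C, 5% CO₂, treated for the stated period in medium with 10% FBS. SDS lysates equalized by BCA, resolved on 10–20% SDS–PAGE, PVDF, skim-milk block. Probed for CRABP-II, cIAP1, FLAG and β-actin with HRP secondaries, visualized by enhanced chemiluminescence.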
Background: A western blot detects proteins with antibodies after separation by electrophoresis.

Experiment [6] relates to IMR-32. In words: Induction of apoptosis in human IMR32 cells assessed as activation of caspase 3/7 at 30 uM after 24 hrs by fluorescence assay. The class given is functional, cell-based. The essentials: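 IMR-32 cells seeded at 2 × 10⁴/well, grown 24 h, then exposed to compounds for 24 h. Caspase-3/7 homogeneous reagent added, 0.5 h at room temperature. Fluorescence read at ex 485/em 535 nm and expressed as fold change over control. Means of triplicates; ANOVA with Bonferroni-type multiple t test.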

The subject of experiment [7] is IMR-32. Nature of the experiment: Inhibition of cell proliferation in human IMR32 cells at 1 to 30 uM after 72 hrs by Alamarblue assay. It counts as functional, cell-based. The essentials:
(§4)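 Cells (IMR-32, HT1080 or MCF-7) seeded at 2 × 10⁴/well and grown 24 h at 37 °C. Compounds at various concentrations added for 0–72 h at 37 °C, 5% CO₂. AlamarBlue then added for 3 h at 37 °C. Fluorescence read at ex 540/em 590 nm and converted to percentage cell growth.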

Experiment [8] addresses Baculoviral IAP repeat-containing protein 2 (Homo sapiens) (UniProt Q13490). Nature of the experiment: Induction of auto-degradation of Flag-tagged cIAP1 expressed in HT1080 cells at 0.1 to 10 uM by Western blot analysis. The class given is cell-based. The settings on record: HT-1080. The essentials:
as §3

Experiment [9] has the same target. In words: Inhibition of MeBS-induced degradation of Flag-tagged cIAP1 expressed in HT1080 cells at 100 to 1000 uM by Western blot analysis. The class given is cell-based. The settings on record: HT-1080.
Experiment [10] has the same target. In words: Induction of auto-degradation of Flag-tagged cIAP1 expressed in HT1080 cells at […] by Western blot analysis. The class given is cell-based. The settings on record: HT-1080.
Experiment [11] shares this target. In words: Induction of degradation of Flag-tagged cIAP1 expressed in HT1080 cells at […] by Western blot analysis in presence of MG132. The class given is cell-based. As to conditions: HT-1080.
In a further experiment the test system is XIAP (Homo sapiens). Nature of the experiment: Binding affinity to Flag-tagged XIAP expressed in HT1080 cells assessed as degradation of XIAP at 0.1 to 10 uM after 6 hrs by Western blot analysis. As to conditions: HT-1080.
Experiment [12] deals with T1, Complex of retinoic acid binding (CRABPII) and inhibitor of apoptosis (cIAP1) proteins (Homo sapiens). Nature of the experiment: Binding affinity to Flag-tagged cIAP1/CRABP2 expressed in human HT1080 cells assessed as induction in CRABP-2 degradation at 0.1 to 10 uM after 6 hrs by Western blot analysis. As to conditions: HT-1080. It counts as cell-based. The method, boiled down:
as §3

For experiment [13] the target is unchanged. Nature of the experiment: Binding affinity to Flag-tagged cIAP1/CRABP2 expressed in human HT1080 cells assessed as formation of ternary complex by GST-pull down assay. The class given is cell-based. As to conditions: HT-1080.
Experiment [14] shares this target. In words: Binding affinity to Flag-tagged cIAP1/CRABP2 expressed in human HT1080 cells assessed as induction in cIAP1 degradation at 0.1 to 10 uM after 6 hrs by Western blot analysis. As to conditions: HT-1080. It counts as cell-based. The essentials:
as §3

Another experiment has as its system MCF7. In words: Inhibition of cell proliferation in human MCF7 cells at 1 to 30 uM after 72 hrs by Alamar blue assay. The class given is functional, cell-based. The essentials:
as §4
(In general: Resazurin is reduced to fluorescent resorufin, in cell work by metabolically active cells.)

Experiment [15] addresses T1, Complex of retinoic acid binding (CRABPII) and inhibitor of apoptosis (cIAP1) proteins (Homo sapiens). Nature of the experiment: Binding affinity to Flag-tagged cIAP1/CRABP2 expressed in human HT1080 cells assessed as induction in CRABP-2 degradation after 48 hrs by Western blot analysis. It counts as cell-based. The settings on record: HT-1080. The method, boiled down:
as §3

In experiment [16] the test system is IMR-32. In words: Inhibition of cell proliferation in human IMR32 cells after 72 hrs by Alamarblue assay. It counts as functional, cell-based. The method, boiled down:
as §4

Experiment [17] concerns the target T1, Complex of retinoic acid binding (CRABPII) and inhibitor of apoptosis (cIAP1) proteins (Homo sapiens). Nature of the experiment: Binding affinity to Flag-tagged cIAP1/CRABP2 expressed in human IMR32 cells assessed as reduction in MycN level at 1 to 10 uM after 48 hrs by Western blot analysis. The class given is cell-based. The settings on record: IMR-32.
For experiment [18], the system named is HT-1080. Nature of the experiment: Inhibition of cell proliferation in human HT1080 cells at 1 to 30 uM after 72 hrs by Alamar blue assay. It counts as functional, cell-based. The method, boiled down:
as §4

For experiment [19], the target named is T1, Complex of retinoic acid binding (CRABPII) and inhibitor of apoptosis (cIAP1) proteins (Homo sapiens). In words: Binding affinity to Flag-tagged cIAP1/CRABP2 expressed in human MCF7 cells assessed as reduction in CRABP2 level at 0.1 uM to 1 uM after 6 hrs by Western blot analysis. It counts as cell-based.
Experiment [20] has the same target. Nature of the experiment: Binding affinity to Flag-tagged cIAP1/CRABP2 expressed in human HT1080 cells assessed as induction in CRABP-2 degradation at 1 uM after 6 hrs by Western blot analysis in presence of MeBS. It counts as cell-based. The settings on record: HT-1080.
The target is the same in experiment [21]. In words: Binding affinity to Flag-tagged cIAP1/CRABP2 expressed in human HT1080 cells assessed as reduction in CRABP2 level at 0.1 uM to 1 uM after 6 hrs by Western blot analysis. It counts as cell-based. The settings on record: HT-1080. The method, boiled down:
as §3

For experiment [22] the target is unchanged. In words: Binding affinity to Flag-tagged cIAP1/CRABP2 expressed in human HT1080 cells assessed as induction in CRABP-2 degradation after 6 hrs by Western blot analysis. It counts as cell-based. The settings on record: HT-1080. The essentials:
as §3

Experiment [23] shares this target. In words: Binding affinity to Flag-tagged cIAP1/CRABP2 expressed in human IMR32 cells assessed as reduction in CRABP-2 level at 1 to 10 uM after 24 hrs by Western blot analysis. The settings on record: IMR-32.
In experiment [24] the test system is HT-1080. In words: Induction of apoptosis in human HT1080 cells at 1 to 30 uM after 24 hrs by lactate dehydrogenase assay in presence of etoposide. It counts as functional, cell-based. The essentials:
as §1

Experiment [25] addresses T1, Complex of retinoic acid binding (CRABPII) and inhibitor of apoptosis (cIAP1) proteins (Homo sapiens). In words: Binding affinity to Flag-tagged cIAP1/CRABP2 expressed in human HT1080 cells assessed as induction in cIAP1 degradation at 30 uM after 6 hrs by Western blot analysis. The class given is cell-based. As to conditions: HT-1080. The essentials:
as §3

The target is the same in experiment [26]. In words: Binding affinity to Flag-tagged cIAP1/CRABP2 expressed in human HT1080 cells assessed as induction in CRABP-2 degradation at 1 uM after 6 hrs by Western blot analysis. It counts as cell-based. As to conditions: HT-1080. The essentials:
as §3

For experiment [27] the target is unchanged. In words: Binding affinity to Flag-tagged cIAP1/CRABP2 expressed in human HT1080 cells assessed as induction in CRABP-2 degradation at 1 uM after 6 hrs by Western blot analysis in presence of proteasome inhibitor MG132. It counts as cell-based. The settings on record: HT-1080. The method, boiled down: (§5)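 HT1080 cells expressing FLAG-tagged cIAP1 were pretreated with proteasome inhibitor (MG132 or lactacystin), then given 1 μM degrader for 6 h. CRABP-II read by Western blot: SDS lysates equalized by BCA, 10–20% SDS–PAGE, PVDF, ECL.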

For experiment [28] the target is unchanged. Nature of the experiment: Binding affinity to Flag-tagged cIAP1/CRABP2 expressed in human HT1080 cells assessed as induction in CRABP-2 degradation at 1 uM after 6 hrs by Western blot analysis in presence of proteasome inhibitor lactacystin. The class given is cell-based. As to conditions: HT-1080. The essentials:
as §5

Sequence of Baculoviral IAP repeat-containing protein 2 (Homo sapiens) (Q13490 whole entry): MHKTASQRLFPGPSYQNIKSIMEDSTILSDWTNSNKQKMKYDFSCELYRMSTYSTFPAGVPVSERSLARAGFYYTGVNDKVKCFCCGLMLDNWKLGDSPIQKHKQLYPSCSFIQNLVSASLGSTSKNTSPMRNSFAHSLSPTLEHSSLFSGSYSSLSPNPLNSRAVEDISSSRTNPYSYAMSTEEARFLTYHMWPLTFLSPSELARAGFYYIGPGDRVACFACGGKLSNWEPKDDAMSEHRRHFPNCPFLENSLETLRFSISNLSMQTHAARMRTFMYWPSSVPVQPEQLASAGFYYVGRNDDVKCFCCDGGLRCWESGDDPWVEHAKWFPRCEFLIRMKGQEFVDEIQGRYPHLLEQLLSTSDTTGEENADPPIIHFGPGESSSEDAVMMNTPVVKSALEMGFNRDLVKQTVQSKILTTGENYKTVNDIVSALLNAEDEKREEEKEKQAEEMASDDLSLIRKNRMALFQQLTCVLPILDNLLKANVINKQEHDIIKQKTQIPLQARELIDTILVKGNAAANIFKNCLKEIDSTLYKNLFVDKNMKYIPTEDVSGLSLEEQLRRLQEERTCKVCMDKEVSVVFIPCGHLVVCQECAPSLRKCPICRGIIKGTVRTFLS

For the molecule `CC1=C(/C=C/C(C)=C/C=C/C(C)=C/C(=O)O)C(C)(C)CC/C1=N\OCC(=O)NCCOCCOCCOC(=O)[C@H](CC(C)C)NC(=O)[C@@H](O)[C@H](N)Cc1ccccc1`, the outcome in the experiment with HT-1080 [1] and in the experiment on HT-1080 [3] was inactive. Further, the result (in the experiment with HT-1080 [2]; in experiment [5]) was Active. Besides, the Activity result with HT-1080 [4] was “Dose-dependent effect”.

As for `COC(=O)[C@H](CC(C)C)NC(=O)[C@@H](O)[C@H](N)Cc1ccccc1`, the outcome with HT-1080 [1], with IMR-32 [6] and in the experiment on HT-1080 [3] was inactive. Moreover, the result in the experiment on HT-1080 [2] was Active. Besides, in the experiment with IMR-32 [7], the inhibition entry was “inactive”. The Activity result with HT-1080 [4] is “Dose-dependent effect”.

As to `CNC(=O)[C@H](CC(C)C)NC(=O)CCCc1ccccc1`, the outcome in experiment [8] was inactive.

For the molecule `CNC(=O)[C@H](CC(C)C)NC(=O)[C@@H](O)[C@H](N)Cc1ccccc1`, the result (in experiment [8]; in the experiment on IMR-32 [6]; in experiment [10]; in experiment [11]; with XIAP (Homo sapiens)) was inactive. Moreover, the inhibition result in experiment [9] is “Active”. In addition, the inhibition result in the experiment with IMR-32 [7] is “inactive”.

For `CC1=C(/C=C/C(C)=C/C=C/C(C)=C/C(=O)O)C(C)(C)CC/C1=N\OCC(=O)NCCOCCOCCNC(=O)[C@H](CC(C)C)NC(=O)CCCc1ccccc1`, the result in experiment [12], in experiment [13] and in [14] was inactive.

On to `CC1=C(/C=C/C(C)=C/C=C/C(C)=C/C(=O)O)C(C)(C)CC/C1=N\OCC(=O)NCCOCCOCCNC(=O)[C@H](CC(C)C)NC(=O)[C@@H](O)[C@H](N)Cc1ccccc1`, for which the result (in the experiment on MCF7; with HT-1080 [2]; in the experiment with HT-1080 [18]; in the experiment with HT-1080 [3]; in [20]; in the experiment with HT-1080 [24]) was inactive. In addition, the outcome in experiment [25], in experiment [14], in experiment [27] and in experiment [28] was inactive. For the same molecule, the result (in experiment [15]; in experiment [17]; in the experiment with IMR-32 [6]; in experiment [19]; in experiment [21]; in [13]) was Active. For the same molecule, the outcome in experiment [23] and in experiment [26] was Active. The inhibition result in the experiment on IMR-32 [16] was “Dose-dependent effect”. Also, the Activity entry in [22] is “Dose-dependent effect”.
